# Bioassay records: PubChem, Broad Institute
# An excerpt weighted towards active compounds, which were near 2.7% of everything screened.
# S100A4 MyoIIA = inhibitors of S100A4-myosin IIA peptide binding, primary screen, biochemical, fluorescence polarization, TAMRA-MyoIIA peptide. Protein S100-A4 (Homo sapiens), P26447. inhibition, % at 10.7 µM. 0.14% of 360,000 active. AID 652163, 2013;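 active means mean inhibition of at least 70% across replicates, with every replicate also reaching that level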
#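 Material: S100A4 monomer protein | Medium: HEPES pH 7.2 with CaCl2, KCl, NaCl, DTT, Triton | Reagent: Labelled myosin peptide probe, 5 nM | Doses: One dose per compound | Times: 5 min incubation before reading | Benchmarks: Neutral control DMSO, positive control TFP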
# CaV13 FRET inh = Primary screen for inhibitors of IQ motif and Ca2+-dependent inactivation inhibitor domain binding in CACNA1D, Förster resonance energy transfer in living cells, …. HEK cells, CFP/YFP FRET ICDI-IQ, plate reader, 10 min; percent FRET-ratio fall versus neutral wells. inhibition, % at 12.3 µM. 0.098% of 340,000 active;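 active means mean replicate inhibition of at least 30% and at least 1% of replicates passing that level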;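 further: 0% = median of the neutral control wells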
# DENV2 CPE = inhibitors of DENV2 cytopathic effect, primary screen, cell-based, plate reader, single concentration; DENV2-infected cells, cytopathic effect rescue; CPE inhibition, % at 9.99 µM; 1.7% of 350,000 active; in the data active means CPE inhibition above about 20%, passing the limit was not always enough; tested in BHK-21 cells;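 further: 0% = median of neutral control wells and 100% = median of positive control wells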
# AF4-AF9 inh = inhibitors of AF4 peptide binding to AF9, primary screen, biochemical, AlphaScreen, biotin-AF4 peptide, FLAG-AF9, single point; AID 651704, 2012; inhibition, % at 10 µM; Protein AF-9 (Homo sapiens), P42568; 0.47% of 350,000 active;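 active means every replicate reaching a set inhibition limit, whatever the replicate mean, cut at about 25% in these data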;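 further: 0% = plate neutral control median and 100% = total signal loss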
# Target sequence (P42568 whole entry, looked up): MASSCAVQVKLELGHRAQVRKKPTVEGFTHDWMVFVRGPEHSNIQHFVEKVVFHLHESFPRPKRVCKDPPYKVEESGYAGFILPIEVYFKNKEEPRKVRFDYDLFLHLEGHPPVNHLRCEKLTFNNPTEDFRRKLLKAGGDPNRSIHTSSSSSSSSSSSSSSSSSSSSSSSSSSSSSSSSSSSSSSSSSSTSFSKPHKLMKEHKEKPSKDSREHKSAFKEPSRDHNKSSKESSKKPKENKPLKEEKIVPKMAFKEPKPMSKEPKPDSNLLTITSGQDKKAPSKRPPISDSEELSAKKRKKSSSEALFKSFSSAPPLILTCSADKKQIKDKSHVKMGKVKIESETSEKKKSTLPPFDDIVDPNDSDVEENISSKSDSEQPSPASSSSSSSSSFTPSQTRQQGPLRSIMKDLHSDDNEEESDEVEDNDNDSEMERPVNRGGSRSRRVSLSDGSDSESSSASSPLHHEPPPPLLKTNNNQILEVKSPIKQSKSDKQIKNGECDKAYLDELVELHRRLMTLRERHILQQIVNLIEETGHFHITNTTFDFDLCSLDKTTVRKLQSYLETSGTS
# SIRT5 block = SIRT5 desuccinylase inhibitors, primary screen, biochemical, fluorescence imaging, single point, set 5. NAD-dependent protein deacylase sirtuin-5, mitochondrial (Homo sapiens), Q9NXA8. Purified SirT5, succinyl-peptide AMC, trypsin-coupled fluorescence. inhibition, % at 15 µM. 1.1% of 330,000 active; in the data active means inhibition above about 15%
# * = called active by the depositor; ? = inconclusive; . = not tested or not shown.
SMILES,S100A4 MyoIIA,CaV13 FRET inh,DENV2 CPE,AF4-AF9 inh,SIRT5 block
CCOC(=O)N1CCN(C(=O)CNC(=O)C23CC4CC(CC(C4)C2)C3)CC1,-4,-7,6,-3,2
C[C@@H]1CN([C@H](C)CO)S(=O)(=O)c2ccc(C#Cc3ccccc3)cc2O[C@H]1CN(C)C(=O)CN(C)C,0,.,24*,12,-4
O=C(c1cccnc1)N1CCCCN2[C@H](CO)[C@@H](c3ccc(C#Cc4ccccn4)cc3)[C@H]2C1,13,.,20*,5,2
C[C@@H]1CCCCO[C@H](CN(C)S(=O)(=O)c2ccc(F)cc2)[C@@H](C)CN([C@@H](C)CO)C(=O)c2cc(NS(=O)(=O)c3ccc(F)cc3)ccc2O1,.,.,-14,.,.
C[C@@H]1CCCCO[C@H](CN(C)S(=O)(=O)c2ccc(Cl)cc2)[C@H](C)CN([C@@H](C)CO)C(=O)c2cc(NS(=O)(=O)c3ccccc3)ccc2O1,-9,.,-11,0,16*
COc1ccc(CN(C)C[C@H]2OCCCC[C@H](C)Oc3ccc(NS(=O)(=O)c4ccc(OC)cc4)cc3C(=O)N([C@@H](C)CO)C[C@@H]2C)cc1,.,.,-9,.,.
CC(=O)N1CCN(C(C)=O)c2ccccc21,1,-5,-5,36*,-3
CC(=O)n1cc(CO)c2ccccc21,2,.,35*,-1,9
COCCNC(=O)C[C@@H]1C[C@@H]2c3cc(NS(=O)(=O)c4ccccc4)ccc3O[C@@H]2[C@@H](CO)O1,-5,.,0,0,-2
COCC(=O)Nc1ccc2c(c1)OC[C@@H](C)N(C(=O)Cc1cccnc1)C[C@H](C)[C@@H](OC)CN(C)C2=O,-8,.,49*,0,9
Cc1cccc2c(N=O)c(O)n(CCc3ccccc3)c12,-4,-2,0,7,16*
O=C(NCc1ccccc1)/C(=C\c1cccc([N+](=O)[O-])c1)NC(=O)c1ccco1,-5,-5,46*,-3,-9
O=C(Nc1ccc2c(c1)OCCO2)c1cccc(C(=O)Nc2ccc3c(c2)OCCO3)c1,-6,-6,26*,-1,1
Cc1cc(/C=N/n2cnnc2)c(C)n1-c1ccc(Cl)cc1,.,-4,.,.,.
COC(=O)c1c(-c2ccc(OC)cc2)c2c(c3c4cc(OC)ccc4n(S(=O)(=O)c4ccc(C)cc4)c13)C(=O)N(C)C2,-5,-5,?,0,.
C[C@@H]1CN([C@@H](C)CO)C(=O)c2cc(NC(=O)CCC(F)(F)F)ccc2O[C@@H]1CN(C)C(=O)Nc1ccccc1,-1,.,26*,-11,3
CC1(C)CC(NC(=O)COc2ccc(Br)cc2Cl)CC(C)(C)N1,-1,-10,11,0,1
C#CCOCCOCCOCCNc1nc(N2CCOCC2)nc(N2CCN(C(=O)[C@H](CCCCN)n3cc(CN)nn3)CC2)n1,7,-10,14,32*,-8
CC(C)COC(=O)N(C)C[C@H]1OCc2cn(nn2)CCCC(=O)N([C@@H](C)CO)C[C@H]1C,-11,.,?,3,-3
Cc1noc(C)c1NC(=O)N[C@@H]1C=C[C@@H](CC(=O)N2CCN(C)CC2)O[C@@H]1CO,-4,.,7,-1,3
O=C1CCCC2=C1C(c1ccc(Br)cc1)c1c([nH]c(=S)[nH]c1=O)N2 (configuration not stated),.,-6,.,.,.
COc1cccc(-c2ccc([C@@H]3[C@@H](C#N)N(C(=O)Cc4ccccc4)[C@@H]3CO)cc2)c1,1,.,26*,-1,6
C[C@@H]1CCCCO[C@H](CN(C)C(=O)c2ccncc2)[C@@H](C)CN([C@@H](C)CO)C(=O)c2cc(NC(=O)C3CCCCC3)ccc2O1,2,.,-7,-4,-4
CC1CCN(C(=O)COC(=O)c2cc3ccccc3oc2=O)CC1,-3,-5,54*,2,.
C[C@@H]1CCCCO[C@H](CN(C)C(=O)c2ccccc2)[C@@H](C)CN([C@@H](C)CO)C(=O)c2cc(NC(=O)CCC(F)(F)F)ccc2O1,-2,.,-3,-1,-2
CN(C)c1cc(N/N=C\c2ccccc2)nc(N(C)C)n1,1,-4,7,26*,-3
COc1ccc2c3c(n(C)c2c1)[C@@H](CO)NCC31CCN(Cc2cc(-c3ccccc3)on2)CC1,-2,.,4,37*,1
Cc1nnc(SCC(=O)NC2CCCc3ccccc32)n1-c1ccccc1 (configuration not stated),0,-3,83*,0,-3
